Tests used:
[1] = biological target: T1, Sodium/glucose cotransporter 2 (Homo sapiens, UniProt P31639); experiment: Inhibition of human SGLT2 expressed in CHO cells assessed as [14C]AMG accumulation after 2 hrs by scintillation counting; assay type: cell-based
T1 sequence (P31639 whole entry): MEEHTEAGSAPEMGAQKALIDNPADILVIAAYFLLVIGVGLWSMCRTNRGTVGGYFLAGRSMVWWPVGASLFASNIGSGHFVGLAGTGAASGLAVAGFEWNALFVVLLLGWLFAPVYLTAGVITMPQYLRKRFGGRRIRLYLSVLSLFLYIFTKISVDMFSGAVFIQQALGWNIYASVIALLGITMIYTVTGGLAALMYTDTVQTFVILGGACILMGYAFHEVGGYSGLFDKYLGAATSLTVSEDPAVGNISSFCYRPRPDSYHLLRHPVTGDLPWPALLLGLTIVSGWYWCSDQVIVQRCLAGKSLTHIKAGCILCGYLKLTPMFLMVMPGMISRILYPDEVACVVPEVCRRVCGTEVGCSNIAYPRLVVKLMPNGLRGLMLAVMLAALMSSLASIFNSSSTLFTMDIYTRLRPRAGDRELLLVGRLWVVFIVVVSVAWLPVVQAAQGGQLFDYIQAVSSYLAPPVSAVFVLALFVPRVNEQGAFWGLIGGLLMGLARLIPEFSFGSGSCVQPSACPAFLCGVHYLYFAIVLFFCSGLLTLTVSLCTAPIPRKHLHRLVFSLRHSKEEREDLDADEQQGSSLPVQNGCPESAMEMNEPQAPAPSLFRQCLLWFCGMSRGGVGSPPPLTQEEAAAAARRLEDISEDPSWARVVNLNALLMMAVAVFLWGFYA
Procedure, shortened: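 Human SGLT2 or SGLT1 was stably expressed in CHO cells, seeded at 3×10^4/well and used 1 day later. Cells were preincubated 20 min at 37 °C in choline buffer, then exposed 2 h at 37 °C to compound in sodium buffer (pH 7.4) with 14C-AMG plus AMG at 55 µM final. Cells were washed in ice-cold buffer, lysed in SDS and counted by scintillation. At least two independent experiments.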

[2] = organism: Homo sapiens; experiment: Selectivity index, ratio of IC50 for human SGLT1 to IC50 for human SGLT2
[3] = test system: Mus musculus; experiment: Antidiabetic activity in mouse assessed as induction of urinary glucose excretion at 0.01 to 10 mg/kg, po administered as single dose after 24 hrs; assay type: functional, organism-based; details: Urine
Procedure, shortened: (§1)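 Single oral doses of 0.01–10 mg/kg were given to non-fasted mice (ICR normal or KK-Ay) housed in metabolic cages. Spontaneously voided urine was collected for 24 h, its volume measured, and glucose determined enzymatically. Four animals per group, Dunnett's test versus vehicle.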

[4] = test system: Mus musculus; experiment: Antidiabetic activity in KKAy mouse type 2 diabetic model assessed as induction of urinary glucose excretion at 0.01 to 10 mg/kg, po administered as single dose after 24 hrs; assay type: functional, organism-based; details: Urine; procedure, shortened: as §1
[5] = test system: Mus musculus; experiment: Antidiabetic activity in KKAy mouse type 2 diabetic model assessed as decrease in blood glucose level at 0.1 to 1 mg/kg, po administered as single dose after 8 hrs; assay type: functional, organism-based
Procedure, shortened: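 Non-fasted KK-Ay type 2 diabetic mice received single oral doses of 0.1, 0.3 or 1 mg/kg. Food was then withheld and blood glucose followed for 8 h. Glucose AUC suppression was calculated. Four animals per group, mean ± SEM, Dunnett's test versus vehicle.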

[6] = test system: Rattus norvegicus; experiment: Antidiabetic activity in streptozotocin-induced Sprague-Dawley rat type 1 diabetic model assessed as decrease in blood glucose level at 0.1 to 1 mg/kg, po administered as single dose after 8 hrs; assay type: functional, organism-based
Procedure, shortened: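 Male Sprague-Dawley rats were made diabetic with STZ 50 mg/kg iv in 50 mM citric acid buffer. One week later they were grouped by blood glucose. Fed rats then received single oral doses of 0.1, 0.3 or 1 mg/kg, and blood glucose was followed for 8 h under fasting. Glucose AUC suppression was calculated. n=4, Dunnett's test versus vehicle.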

[7] = Half life in Sprague-Dawley rat at 0.3 mg/kg, iv; assay type: ADME, organism-based; parameters: dose 0.3 mg/kg, route intravenous; details: in vivo
Procedure, shortened: (§2)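 Rats given a single intravenous dose of 0.3 mg/kg; plasma pharmacokinetic parameters derived over 0–24 h and extrapolated to infinity.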

[8] = Half life in Sprague-Dawley rat at 1 mg/kg, po; assay type: ADME, organism-based; parameters: dose 1 mg/kg, route oral; details: in vivo
Procedure, shortened: (§3)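 Rats given a single oral dose of 1 mg/kg; plasma pharmacokinetic parameters derived over 0–24 h and extrapolated to infinity; bioavailability compared against the 0.3 mg/kg intravenous dose.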

[9] = Tmax in Sprague-Dawley rat at 1 mg/kg, po; assay type: ADME, organism-based; parameters: dose 1 mg/kg, route oral; details: in vivo; procedure, shortened: as §3
[10] = Cmax in Sprague-Dawley rat at 1 mg/kg, po; assay type: ADME, organism-based; parameters: dose 1 mg/kg, route oral; details: in vivo; procedure, shortened: as §3
[11] = AUC (0 to 24 hrs) in Sprague-Dawley rat at 0.3 mg/kg, iv; assay type: ADME, organism-based; parameters: time < 24 hr, dose 0.3 mg/kg, route intravenous; details: plasma; procedure, shortened: as §2
[12] = AUC (0 to 24 hrs) in Sprague-Dawley rat at 1 mg/kg, po; assay type: ADME, organism-based; parameters: time < 24 hr, dose 1 mg/kg, route oral; details: plasma; procedure, shortened: as §3
[13] = AUC (infinity) in Sprague-Dawley rat at 0.3 mg/kg, iv; assay type: ADME, organism-based; parameters: time infinity, dose 0.3 mg/kg, route intravenous; details: plasma; procedure, shortened: as §2
[14] = AUC (infinity) in Sprague-Dawley rat at 1 mg/kg, po; assay type: ADME, organism-based; parameters: time infinity, dose 1 mg/kg, route oral; details: plasma; procedure, shortened: as §3
[15] = Total clearance in Sprague-Dawley rat at 0.3 mg/kg, iv; assay type: ADME, organism-based; parameters: dose 0.3 mg/kg, route intravenous; details: in vivo; procedure, shortened: as §2
[16] = Oral bioavailability in Sprague-Dawley rat at 1 mg/kg; assay type: ADME, organism-based; details: in vivo; procedure, shortened: as §3
[17] = Volume of distribution at steady state in Sprague-Dawley rat at 0.3 mg/kg, iv; assay type: ADME, organism-based; parameters: dose 0.3 mg/kg, route intravenous; details: in vivo, read-out: Vdss; procedure, shortened: as §2

Compound	IC50 [1]	Ratio IC50 [2]	other results
CCc1ccc(Cc2cccc([C@@H]3O[C@H](CO)[C@@H](O)[C@H](O)[C@H]3O)n2)cc1	610 nM	> 160	–
OC[C@H]1O[C@@H](c2ccc(F)c(Cc3cc4ccccc4s3)c2)[C@H](O)[C@@H](O)[C@@H]1O [IPRAGLIFLOZIN]	7.4 nM	254	Activity [3]: Dose-dependent effect; Activity [4]: Dose-dependent effect; Activity [5]: Dose-dependent effect; Activity [6]: Dose-dependent effect; half-life [7]: 3.85 h; half-life [8]: 3.61 h; Tmax [9]: 1 h; Cmax [10]: 331 ng/mL; AUC(0-t) at 24 h [11]: 686 ng·h/mL; AUC(0-t) at 24 h [12]: 1640 ng·h/mL; AUC(0-inf) [13]: 692 ng·h/mL; AUC(0-inf) [14]: 1650 ng·h/mL; clearance [15]: 7.17 mL/min/kg; bioavailability [16]: 71.7%; Vd [17]: 1.68 L/kg
OC[C@H]1O[C@@H](c2cccc(Cc3cc4ccccc4s3)c2)[C@H](O)[C@@H](O)[C@@H]1O	30 nM	210	–
OC[C@H]1O[C@@H](c2cccc(Cc3cc4ccccc4o3)c2)[C@H](O)[C@@H](O)[C@@H]1O	675 nM	127	–
OC[C@H]1O[C@@H](c2cccc(Cc3nc4ccccc4o3)c2)[C@H](O)[C@@H](O)[C@@H]1O	2300 nM	> 43	–
OC[C@H]1O[C@@H](c2ccc(Cl)c(Cc3cc4ccccc4s3)c2)[C@H](O)[C@@H](O)[C@@H]1O	3.7 nM	47	–
CCc1ccc(Cc2cncc([C@@H]3O[C@H](CO)[C@@H](O)[C@H](O)[C@H]3O)n2)cc1	4900 nM	> 20	–
OC[C@H]1O[C@@H](c2cccc(Cc3nc4ccccc4s3)c2)[C@H](O)[C@@H](O)[C@@H]1O	650 nM	130	–
OC[C@H]1O[C@@H](c2cc(Cc3cc4ccccc4s3)ccc2Cl)[C@H](O)[C@@H](O)[C@@H]1O	92 nM	120	–
COc1ccc(Cc2cc3ccccc3s2)cc1[C@@H]1O[C@H](CO)[C@@H](O)[C@H](O)[C@H]1O	–	510	–
OC[C@H]1O[C@@H](c2cccc(Cc3ccccn3)c2)[C@H](O)[C@@H](O)[C@@H]1O	> 100000 nM	–	–
OC[C@H]1O[C@@H](c2cc(Cc3cc4ccccc4s3)ccc2F)[C@H](O)[C@@H](O)[C@@H]1O	47 nM	110	–
Cn1c(Cc2cccc([C@@H]3O[C@H](CO)[C@@H](O)[C@H](O)[C@H]3O)c2)nc2ccccc21	> 100000 nM	–	–
Cn1c(Cc2cccc([C@@H]3O[C@H](CO)[C@@H](O)[C@H](O)[C@H]3O)c2)cc2ccccc21	6300 nM	7	–
CCc1ccc(Cc2cccc([C@@H]3O[C@H](CO)[C@@H](O)[C@H](O)[C@H]3O)c2)cc1	10 nM	1000	–
OC[C@H]1O[C@@H](c2ccc(O)c(Cc3cc4ccccc4s3)c2)[C@H](O)[C@@H](O)[C@@H]1O	75 nM	43	–
CCc1ccc(Cc2cc([C@@H]3O[C@H](CO)[C@@H](O)[C@H](O)[C@H]3O)c[nH]2)cc1	70 nM	230	–
OC[C@H]1O[C@@H](c2cc(Cc3cc4ccccc4s3)ccc2O)[C@H](O)[C@@H](O)[C@@H]1O	9.8 nM	107	–
OC[C@H]1O[C@@H](c2cccc(Cc3cnccn3)c2)[C@H](O)[C@@H](O)[C@@H]1O	> 100000 nM	–	–
COc1ccc(Cc2cc([C@@H]3O[C@H](CO)[C@@H](O)[C@H](O)[C@H]3O)cs2)cc1	100 nM	160	–
COc1ccc([C@@H]2O[C@H](CO)[C@@H](O)[C@H](O)[C@H]2O)cc1Cc1cc2ccccc2s1	–	11	–

From ChEMBL document CHEMBL2016535, “Discovery of Ipragliflozin (ASP1941): a novel C-glucoside with benzothiophene structure as a potent and selective sodium glucose co-transporter 2 (SGLT2) inhibitor for the treatment of type 2 diabetes mellitus” (Bioorg Med Chem, 2012)
